Source: PubChem BioAssay (several laboratories)
Only some compounds are listed: those with a hit (about 6.4% of all), similar ones and a draw of the others.
MPTP block = mitochondrial permeability transition pore inhibitors, primary screen, biochemical, isolated mouse mitochondria, absorbance | Ca2+ swelling absorbance, 30 min | inhibition, % at 10 µM | 360,000 compounds, 1.4% hits | AID 602449, 2012;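 active = inhibition of 50% or more, scaled per plate between neutral and stimulator controls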;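 also: 0% = DMSO wells given calcium and 100% = 1 mM EGTA wells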
TbMetRS inhib = T. brucei MetRS inhibitors, primary screen, biochemical, luminescence | methionyl-tRNA synthetase (Trypanosoma brucei brucei) | purified T. brucei MetRS, ATP depletion, Kinase-Glo luminescence | inhibition, % at 11.9 µM | 360,000 compounds, 0.4% hits | AID 624268, 2012;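 active = inhibition above a per-plate cutoff of the control wells' mean inhibition plus 3 SD, cut at about 5.5% in these data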;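 also: 0% = DMSO wells median and 100% = median of wells with control inhibitor compound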
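Material – parasite MetRS enzyme · Medium – HEPES-MgCl2-KCl buffer plus DTT, spermine, BSA, pyrophosphatase · Reagent – ATP, methionine and E. coli bulk tRNA substrates · Times – 15 min enzyme-compound preincubation, 2 h reaction, 10 min detection, 25 °C · Measured by – luminescence of leftover ATP · Evaluation – percent inhibition relative to median high and low control wells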
NR3A LBD binder = binders of NR3A ligand-binding domain, primary screen, biophysical, differential scanning fluorimetry, uHTS | NR3A LBD differential scanning fluorimetry, Tm shift; 0% = protein alone, 100% = glycine-bound protein | AID 1259313, 2017 | 340,000 compounds, 2.5% hits | Glutamate receptor ionotropic, NMDA 3A (GRIN3A) ligand-binding domain | Tm shift relative to glycine control, % at 25 µM;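 active = melting temperature shift of at least 10% of the positive control shift, at one fixed dose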
EBV gp42 block = Epstein-Barr virus gp42 inhibitors, primary screen, biochemical, uHTS, fluorescence polarization; Fluorescence polarization binding assay, mP read-out; inhibition, % (tested at 21.74 µM); 220,000 compounds, 0.42% hits; AID 1085, 2008; in the data active = inhibition above about 50%
Target sequence (Q1HVG2 whole entry, looked up): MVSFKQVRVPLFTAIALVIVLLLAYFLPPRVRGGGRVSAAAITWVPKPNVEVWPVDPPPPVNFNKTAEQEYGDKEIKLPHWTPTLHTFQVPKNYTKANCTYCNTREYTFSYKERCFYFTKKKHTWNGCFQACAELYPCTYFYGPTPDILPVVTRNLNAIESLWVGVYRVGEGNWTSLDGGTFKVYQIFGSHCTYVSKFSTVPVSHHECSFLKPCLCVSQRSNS
WT yeast gro inh = growth inhibition of WT strain, primary screen, mitochondrial fusion inhibitor project, WT and mutant strains, chemical genetic; AID 1362, 2008; 190,000 compounds, 2.1% hits; mitochondrial fusion phenotypic screen; inhibition, % at 10 µM; in the data active = inhibition above about 58%; tested in S. cerevisiae
CHOP inhibitor = inhibitors of CHOP promoter induction, primary screen, cell-based, unfolded protein response, luciferase reporter | CHO-K1 CHOP-promoter luciferase, tunicamycin-induced, 15-18 h | inhibition, % at 10 µM | 220,000 compounds, 3.8% hits | AID 2732, 2010;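 active = compounds that reduced the stress-induced luciferase reporter signal by more than about 70% of percent inhibition, limit read from the data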;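 also: 0% = tunicamycin plus vehicle and 100% = wells without tunicamycin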
Tb MetRS conf = T. brucei MetRS inhibitors, confirmation, biochemical, luminescence | shares compounds with TbMetRS inhib | T. brucei MetRS enzyme, luminescence (ATP depletion) | inhibition, % at 11.9 µM | 1,400 compounds, 93% hits; in the data active = inhibition above about 7%
Jurkat tox = Jurkat T cell cytotoxicity, cytotoxicity control for T. brucei MetRS inhibitor project, luminescence, high throughput. Jurkat cells viability, ATP luminescence. AID 624413, 2012. inhibition, % at 8.3 µM. 1,400 compounds, 12% hits. shares compounds with TbMetRS inhib; in the data active = inhibition above about 15%;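 also: 0% = vehicle and 100% = reference inhibitor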
TbMetRS FP orth = T. brucei MetRS inhibitors, orthogonal assay for T. brucei MetRS inhibitor project, biochemical, fluorescence polarization; AID 651607, 2012; shares compounds with TbMetRS inhib; purified T. brucei MetRS; 1,400 compounds, 44% hits; inhibition, % at 11.9 µM; in the data active = inhibition above about 17%;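 also: 0% = vehicle wells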
Active calls of the source: *; x = no result shown.

SMILES	MPTP block	TbMetRS inhib	NR3A LBD binder	EBV gp42 block	WT yeast gro inh	CHOP inhibitor	Tb MetRS conf	Jurkat tox	TbMetRS FP orth
CC1CCCCC1NC(=O)c1ccc(-n2cncn2)c([N+](=O)[O-])c1 (stereo not drawn)	3.3	36.7*	-0.7	x	x	x	73.2*	-6.8	41.2*
Cc1ccc(C(=O)N/N=C/c2cccc(OC(=O)/C=C/c3ccco3)c2)cn1	-0.1	0.6	-0.3	4.9	-9.1	0.7	x	x	x
O=C(CSc1nc2ccccc2[nH]1)NCc1ccc(F)cc1	4.7	7.7*	-0.4	-1.6	-5.4	10.4	13.1*	2.9	-1.2
CC(Oc1ccc2c3c(c(=O)oc2c1)CCC3)C(=O)N[C@@H](Cc1ccccc1)C(=O)O (stereo partly drawn)	-0.6	0.9	-3.2	x	x	x	x	x	x
O=C(NCc1nc2ccccc2[nH]1)C1=C[C@@H](c2ccccc2)C[C@@H](OCc2ccc(CO)cc2)O1	1.7	77.3*	-15.5	-10.1	9.0	26.4	103.7*	-4.0	84.4*
O=C(COC(=O)c1cncc(Br)c1)NCc1ccc(Cl)cc1	1.9	-0.1	0.0	-2.0	x	5.4	x	x	x
CN(C(=O)CSc1nc2ccc(Cl)cc2[nH]1)C1CCS(=O)(=O)C1 (stereo not drawn)	-0.1	10.5*	-1.1	x	x	x	36.2*	3.8	24.1*
Cc1ccccc1Cn1c(C(=O)OC(C)C)cc2c1ccn2C	1.6	0.5	-1.2	-10.6	1.2	51.2	x	x	x
O=C(CCc1nc2ccccc2[nH]1)NCc1ccc2c(c1)OCO2	-0.4	19.5*	-2.5	-14.7	-10.6	-2.6	36.4*	-5.2	12.9
COc1ccc(-c2cc(=O)oc3cc(OC(C)C(=O)O)ccc23)cc1 (stereo not drawn)	4.5	0.1	0.3	-0.9	-13.8	10.4	x	x	x
COc1ccc(-c2nnc(SC(C(=O)c3c[nH]c4ccccc34)c3ccccc3)n2N)cc1OC (stereo not drawn)	4.3	16.2*	-8.1	1.5	-7.5	31.6	27.6*	2.9	18.1*
O=C(NCc1nc2ccccc2[nH]1)C1=C[C@H](c2ccccc2)C[C@H](OCc2ccc(CO)cc2)O1	-2.8	31.0*	-3.9	-8.9	12.9	21.0	75.0*	0.8	38.2*
O=C(NCC(O)c1nc2ccccc2[nH]1)c1cc2ccccc2[nH]1 (stereo not drawn)	-1.4	50.6*	x	x	x	x	68.1*	0.0	40.5*
Cc1ccc(NC(=O)c2ccc(-n3cncn3)c([N+](=O)[O-])c2)cc1	1.6	27.1*	1.1	-14.7	-8.7	0.8	46.0*	-0.1	15.2
CCN(c1ccccc1)S(=O)(=O)c1ccc(OC)c(NC(=O)c2cccs2)c1	0.4	-0.1	-0.6	-13.0	-15.7	8.4	x	x	x
Fc1ccc(C2=Nn3c(nnc3-c3n[nH]c4c3CCC4)SC2)cc1	-1.3	-1.0	2.5	-1.1	11.2	-15.5	x	x	x
O=C(Nc1cccc(Cl)c1)c1ccc(-n2cncn2)c([N+](=O)[O-])c1	7.5	42.4*	-4.7	1.9	-8.7	17.4	65.7*	3.9	36.7*
CCN(CC)C(=O)c1ccc(Oc2ccc([N+](=O)[O-])cc2Cl)cc1	-1.1	5.9*	1.2	5.7	11.8	-2.9	13.4*	7.5	10.8
Cc1ccc(C(=O)NNC(=O)c2ccc(-n3cncn3)c([N+](=O)[O-])c2)cc1	-0.5	10.6*	0.2	x	x	x	41.3*	-6.3	19.9*
CCNC(=S)NNC(=O)c1cc(-c2cccc(OC)c2)nc2ccccc12	1.5	-0.4	-1.5	-10.1	8.7	-41.8	x	x	x
Cc1ccc(NC(=O)CCc2ccccc2)cc1C	-0.3	-0.2	x	x	x	x	x	x	x
O=C(Nc1ccccc1)Nc1ccc(Oc2cccnc2)nc1	9.0	2.1	-16.7	-8.0	x	-7.8	x	x	x
O=C(CSCc1ccc(Cl)cc1Cl)Nc1ccccc1C(=O)Nc1ccc(C(=O)O)cc1	1.5	0.0	-6.7	-8.2	x	-1.0	x	x	x
Cc1cc(C(=O)Nc2ccncc2)ccc1[N+](=O)[O-]	-0.7	0.7	-1.8	x	x	x	x	x	x
COc1ccc(N2C(=O)C(CC(=O)Nc3ccc(Cl)cc3)N(NC(=O)c3cccc(F)c3)C2=S)cc1 (stereo not drawn)	44.7	38.8*	16.1*	-11.6	x	23.9	50.8*	-8.8	24.3*
SMILES	MPTP block	TbMetRS inhib	NR3A LBD binder	EBV gp42 block	WT yeast gro inh	CHOP inhibitor	Tb MetRS conf	Jurkat tox	TbMetRS FP orth
CC(C(=O)Nc1cccc(C#N)c1)N(C)CCOc1ccccc1 (stereo not drawn)	-1.5	0.2	2.4	x	x	x	x	x	x
O=C(NNC(=O)c1cc2ccccc2[nH]1)OCc1ccccc1	-0.9	13.2*	-3.6	x	x	x	46.3*	-11.6	18.6*
CCCCOc1ccc(S(=O)(=O)Nc2ccc(NC(C)=O)cc2)cc1	35.5	-1.1	-3.6	-9.8	-9.7	27.0	x	x	x
O=C(NCc1nc2ccccc2[nH]1)C1=C[C@@H](c2ccc(C(F)(F)F)cc2)C[C@@H](OCc2ccc(CO)cc2)O1	0.8	37.0*	3.5	x	x	x	78.6*	-0.5	49.0*
O=c1c(Cc2ccc(Cl)cc2Cl)c(O)ccn1CC(F)(F)F	-0.5	9.0*	-1.0	x	x	x	14.1*	3.9	6.3
COc1ccc(C(=O)NC(=S)Nc2ccccc2[N+](=O)[O-])cc1OC	1.4	-0.6	8.7	-0.8	5.2	-6.6	x	x	x
Cc1nc(NCCC(C)C)c2nnn(Cc3ccccc3)c2n1	1.0	7.3*	0.7	x	x	x	2.1	2.0	8.5
Cc1cc(NC(=O)c2ccc(S(=O)(=O)N(C)C)cc2)no1	-1.1	0.5	0.5	-1.0	7.9	34.8	x	x	x
CCOC(=O)c1cc(CC)sc1NC(=O)COC	0.8	-0.8	-0.1	-18.4	-6.2	43.6	x	x	x
O=C(CCCSc1nc2ccccc2[nH]1)N1CCN(c2ccc([N+](=O)[O-])cc2)CC1	11.3	9.2*	-3.5	2.8	-13.7	73.1*	55.0*	0.8	14.1
Nc1ccccc1Nc1cc(-c2ccccc2)[nH]n1	-0.2	5.8*	-8.0	1.1	35.7	-163.2	4.7	96.2*	-4.1
NC(=O)Cn1ccc(O)c(Cc2ccc(Cl)cc2Cl)c1=O	-0.5	24.5*	-0.2	x	x	x	37.2*	-7.3	19.8*
